The record followed here is ChEMBL document CHEMBL1147249, “Sunpollenol and five other rearranged 3,4-seco-tirucallane-type triterpenoids from sunflower pollen and their inhibitory effects on Epstein-Barr virus activation” (J Nat Prod, 2003).

The first data set deals with Raji. In words: Inhibition of 12-O-tetradecanoylphorbol-13-acetate-induced EBV-early antigen activation in human Raji cells assessed as early antigen induction at 1000 molar ratio after 48 hrs by conventional indirect immunofluorescence technique relative to TPA. The settings on record: human gammaherpesvirus 4. It is filed as cell-based. Further details: scale not given: the % may be the effect or the level left. The gist of the method:
(§1)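 Raji cells (1 × 10^6 cells/mL, RPMI-1640 with 10% FBS) were induced with 4 mM n-butyric acid plus […] TPA (20 ng/mL in DMSO). Test compound (32, 16, 3.2, 0.32 nmol in 1 mL) was present for 48 h at 37 °C. EA-positive cells were stained with NPC patient sera and detected by indirect immunofluorescence, at least 500 cells per assay, three repeats. Results are given as percent of butyrate+TPA control.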
For `CC1=C(/C=C/C(C)=C/C=C/C(C)=C/C=C/C=C(C)/C=C/C=C(C)/C=C/C2=C(C)CCCC2(C)C)C(C)(C)CCC1`, the Activity turned out to be 8.6%.
Turning to `C[C@@H](CC[C@@H](O)C(C)(C)O)[C@@H]1CC[C@]2(C)[C@H]3CC[C@@]4(C(C)(C)O)OCCC[C@H]4[C@]3(C)CC[C@@]12C`, the Activity is 0%.
`CC(C)=CCC[C@H](C)[C@@H]1CC[C@]2(C)[C@H]3CC[C@@]4(C(C)(C)O)OCCC[C@H]4[C@]3(C)CC[C@@]12C` [SUNPOLLENOL]: the Activity turned out to be 3.1%.
The same measure, in the same setting: next, `C[C@@H](CC[C@H]1OC1(C)C)[C@@H]1CC[C@]2(C)[C@H]3CC[C@@]4(C(C)(C)O)OCCC[C@H]4[C@]3(C)CC[C@@]12C` [(24R)-24,25-EPOXYSUNPOLLENOL]: 0%; `C[C@@H](C/C=C/C(C)(C)O)[C@@H]1CC[C@]2(C)[C@H]3CC[C@@]4(C(C)(C)O)OCCC[C@H]4[C@]3(C)CC[C@@]12C` [(23E)-23-DEHYDRO-25-HYDROXYSUNPOLLENOL]: 0%; `C[C@@H](CC[C@H](O)C(C)(C)O)[C@@H]1CC[C@]2(C)[C@H]3CC[C@@]4(C(C)(C)O)OCCC[C@H]4[C@]3(C)CC[C@@]12C` [(24S)-24,25-DIHYDROXYSUNPOLLENOL]: 0%.
Still for that read-out and setting: next, `C[C@@H](CC[C@@H]1OC1(C)C)[C@@H]1CC[C@]2(C)[C@H]3CC[C@@]4(C(C)(C)O)OCCC[C@H]4[C@]3(C)CC[C@@]12C`: 0%.

The test system of another data set is Raji. Nature of the data set: Inhibition of 12-O-tetradecanoylphorbol-13-acetate-induced EBV-early antigen activation in human Raji cells assessed as early antigen induction at 500 molar ratio after 48 hrs by conventional indirect immunofluorescence technique relative to TPA. It is filed as cell-based. More on the design: scale not given: the % may be the effect or the level left. The settings on record: human gammaherpesvirus 4. The gist of the method: as §1
As to `C[C@@H](CC[C@@H](O)C(C)(C)O)[C@@H]1CC[C@]2(C)[C@H]3CC[C@@]4(C(C)(C)O)OCCC[C@H]4[C@]3(C)CC[C@@]12C`, the Activity worked out at 24.4%.
With `CC(C)=CCC[C@H](C)[C@@H]1CC[C@]2(C)[C@H]3CC[C@@]4(C(C)(C)O)OCCC[C@H]4[C@]3(C)CC[C@@]12C` [SUNPOLLENOL], the Activity amounted to 30.5%.
As to `C[C@@H](CC[C@H]1OC1(C)C)[C@@H]1CC[C@]2(C)[C@H]3CC[C@@]4(C(C)(C)O)OCCC[C@H]4[C@]3(C)CC[C@@]12C` [(24R)-24,25-EPOXYSUNPOLLENOL], the Activity amounted to 26.3%.
On to `C[C@@H](C/C=C/C(C)(C)O)[C@@H]1CC[C@]2(C)[C@H]3CC[C@@]4(C(C)(C)O)OCCC[C@H]4[C@]3(C)CC[C@@]12C` [(23E)-23-DEHYDRO-25-HYDROXYSUNPOLLENOL], for which the Activity worked out at 22%.
Take `C[C@@H](CC[C@H](O)C(C)(C)O)[C@@H]1CC[C@]2(C)[C@H]3CC[C@@]4(C(C)(C)O)OCCC[C@H]4[C@]3(C)CC[C@@]12C` [(24S)-24,25-DIHYDROXYSUNPOLLENOL]: the Activity came to 25.3%.
With `C[C@@H](CC[C@@H]1OC1(C)C)[C@@H]1CC[C@]2(C)[C@H]3CC[C@@]4(C(C)(C)O)OCCC[C@H]4[C@]3(C)CC[C@@]12C`, the Activity turned out to be 27.3%.

The next data set concerns Raji. Nature of the data set: Inhibition of 12-O-tetradecanoylphorbol-13-acetate-induced EBV-early antigen activation in human Raji cells assessed as early antigen induction at 100 molar ratio after 48 hrs by conventional indirect immunofluorescence technique relative to TPA. Format: cell-based. More on the design: scale not given: the % may be the effect or the level left. The settings on record: human gammaherpesvirus 4. The gist of the method:
as §1
As for `C[C@@H](CC[C@@H](O)C(C)(C)O)[C@@H]1CC[C@]2(C)[C@H]3CC[C@@]4(C(C)(C)O)OCCC[C@H]4[C@]3(C)CC[C@@]12C`, the Activity came to 72.4%.
In the case of `CC(C)=CCC[C@H](C)[C@@H]1CC[C@]2(C)[C@H]3CC[C@@]4(C(C)(C)O)OCCC[C@H]4[C@]3(C)CC[C@@]12C` [SUNPOLLENOL], the Activity was determined as 74.3%.
Turning to `C[C@@H](CC[C@H]1OC1(C)C)[C@@H]1CC[C@]2(C)[C@H]3CC[C@@]4(C(C)(C)O)OCCC[C@H]4[C@]3(C)CC[C@@]12C` [(24R)-24,25-EPOXYSUNPOLLENOL], the Activity came to 72.6%.
As for `C[C@@H](C/C=C/C(C)(C)O)[C@@H]1CC[C@]2(C)[C@H]3CC[C@@]4(C(C)(C)O)OCCC[C@H]4[C@]3(C)CC[C@@]12C` [(23E)-23-DEHYDRO-25-HYDROXYSUNPOLLENOL], the Activity is 70.6%.
On the same count and under the same terms, next, `C[C@@H](CC[C@H](O)C(C)(C)O)[C@@H]1CC[C@]2(C)[C@H]3CC[C@@]4(C(C)(C)O)OCCC[C@H]4[C@]3(C)CC[C@@]12C` [(24S)-24,25-DIHYDROXYSUNPOLLENOL]: 73.3%; `C[C@@H](CC[C@@H]1OC1(C)C)[C@@H]1CC[C@]2(C)[C@H]3CC[C@@]4(C(C)(C)O)OCCC[C@H]4[C@]3(C)CC[C@@]12C`: 75.9%.

The subject of the next data set is Raji. Nature of the data set: Inhibition of 12-O-tetradecanoylphorbol-13-acetate-induced EBV-early antigen activation in human Raji cells assessed as early antigen induction at 10 molar ratio after 48 hrs by conventional indirect immunofluorescence technique relative to TPA. Format: cell-based. More on the design: scale not given: the % may be the effect or the level left. The settings on record: human gammaherpesvirus 4. The gist of the method: as §1
As for `CC1=C(/C=C/C(C)=C/C=C/C(C)=C/C=C/C=C(C)/C=C/C=C(C)/C=C/C2=C(C)CCCC2(C)C)C(C)(C)CCC1`, the Activity was found to be 100%.
On to `C[C@@H](CC[C@@H](O)C(C)(C)O)[C@@H]1CC[C@]2(C)[C@H]3CC[C@@]4(C(C)(C)O)OCCC[C@H]4[C@]3(C)CC[C@@]12C`, for which the Activity is 92.5%.
As to `CC(C)=CCC[C@H](C)[C@@H]1CC[C@]2(C)[C@H]3CC[C@@]4(C(C)(C)O)OCCC[C@H]4[C@]3(C)CC[C@@]12C` [SUNPOLLENOL], the Activity stood at 96.8%.
Take `C[C@@H](CC[C@H]1OC1(C)C)[C@@H]1CC[C@]2(C)[C@H]3CC[C@@]4(C(C)(C)O)OCCC[C@H]4[C@]3(C)CC[C@@]12C` [(24R)-24,25-EPOXYSUNPOLLENOL]: the Activity worked out at 91.8%.
Turning to `C[C@@H](C/C=C/C(C)(C)O)[C@@H]1CC[C@]2(C)[C@H]3CC[C@@]4(C(C)(C)O)OCCC[C@H]4[C@]3(C)CC[C@@]12C` [(23E)-23-DEHYDRO-25-HYDROXYSUNPOLLENOL], the Activity amounted to 90%.
Regarding `C[C@@H](CC[C@H](O)C(C)(C)O)[C@@H]1CC[C@]2(C)[C@H]3CC[C@@]4(C(C)(C)O)OCCC[C@H]4[C@]3(C)CC[C@@]12C` [(24S)-24,25-DIHYDROXYSUNPOLLENOL], the Activity came to 94.2%.
Take `C[C@@H](CC[C@@H]1OC1(C)C)[C@@H]1CC[C@]2(C)[C@H]3CC[C@@]4(C(C)(C)O)OCCC[C@H]4[C@]3(C)CC[C@@]12C`: the Activity stood at 97.4%.

System in another data set: not listed separately
In words: Cytotoxicity against human Raji cells assessed as cell viability at 1000 molar ratio after 48 hrs by trypan blue staining method. Format: cell-based. The settings on record: read-out: Activity. A digest of the protocol: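 Raji cells (EBV genome-carrying, nonproducer) at 1 × 10^6 cells/mL in RPMI-1640 with 10% FBS were exposed to 4 mM n-butyric acid, […] TPA and test compound at 37 °C in a CO2 incubator. Viability was scored by Trypan Blue staining and given as percent viable Raji cells.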
`C[C@@H](CC[C@@H](O)C(C)(C)O)[C@@H]1CC[C@]2(C)[C@H]3CC[C@@]4(C(C)(C)O)OCCC[C@H]4[C@]3(C)CC[C@@]12C`: the viability at 48 h, 1000 molar ratio is 70%.
Regarding `CC(C)=CCC[C@H](C)[C@@H]1CC[C@]2(C)[C@H]3CC[C@@]4(C(C)(C)O)OCCC[C@H]4[C@]3(C)CC[C@@]12C` [SUNPOLLENOL], the viability at 48 h, 1000 molar ratio amounted to 70%.
The same measure, in the same setting: next, `C[C@@H](CC[C@H]1OC1(C)C)[C@@H]1CC[C@]2(C)[C@H]3CC[C@@]4(C(C)(C)O)OCCC[C@H]4[C@]3(C)CC[C@@]12C` [(24R)-24,25-EPOXYSUNPOLLENOL]: 60%; `C[C@@H](C/C=C/C(C)(C)O)[C@@H]1CC[C@]2(C)[C@H]3CC[C@@]4(C(C)(C)O)OCCC[C@H]4[C@]3(C)CC[C@@]12C` [(23E)-23-DEHYDRO-25-HYDROXYSUNPOLLENOL]: 70%.
On the same count and under the same terms, the result for `C[C@@H](CC[C@H](O)C(C)(C)O)[C@@H]1CC[C@]2(C)[C@H]3CC[C@@]4(C(C)(C)O)OCCC[C@H]4[C@]3(C)CC[C@@]12C` [(24S)-24,25-DIHYDROXYSUNPOLLENOL] reads 70%; that for `C[C@@H](CC[C@@H]1OC1(C)C)[C@@H]1CC[C@]2(C)[C@H]3CC[C@@]4(C(C)(C)O)OCCC[C@H]4[C@]3(C)CC[C@@]12C`, 70%.
